Reference: ChEMBL document CHEMBL3352492, “Selenorhodamine photosensitizers for photodynamic therapy of P-glycoprotein-expressing cancer cells” (J Med Chem, 2014)
Active and inactive are the calls of the source. No cut-off for these calls is given here.

How the values were obtained:
Colon 26 [1] = assay: Photo-toxicity in mouse Colon 26 cells assessed as reduction in cell surviving fraction at =< 0.5 uM and up to 1 Jcm'-2 of continuous illumination with 350 to 700 nm light incubated for 48 hrs by sulforhodamine B assay; assay type: functional, cell-based
In short: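 Colo-26 cells, 10 000 per well, grown 24 h in RPMI 1640 with 10% FBS. Dye at ≤0.5 μM for 1 h in the dark. Irradiated up to 1.0 J cm^-2 with 350–700 nm tungsten–halogen light at 3.7–4.1 mW cm^-2, then 48 h at 37 °C. Survival by sulforhodamine B at 570 nm.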

Colon 26 [2] = assay: Dark toxicity in mouse Colon 26 cells assessed as cell surviving fraction at 0.1 to 0.5 uM incubated for 1 hr by sulforhodamine B assay; assay type: cell-based; conditions: colon 26, 1 h
In short: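 Colo-26 murine colon carcinoma cells, 10 000 per well, grown 24 h in RPMI 1640 with 10% FBS. Dye at 0.1–0.5 μM for 1 h in the dark, then fresh medium and 48 h at 37 °C, 5% CO2. Viability by sulforhodamine B, absorbance at 570 nm, reported as surviving fraction.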

Colon 26 [3] = assay: Drug uptake in mouse Colon 26 cells at 0.5 uM in presence of 100 uM verapamil by flow cytometry; assay type: ADME, cell-based; conditions: colon 26, 0.5 µM
In short: (§1)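 Colo-26 cells given 0.5 μM dye for 1 h, with or without 100 μM verapamil. Uptake read by flow cytometry as relative fluorescence, excitation 561 nm and emission 710 nm. Error bars are SD.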

Colon 26 [4] = assay: Drug uptake in mouse Colon 26 cells at 0.5 uM in absence of 100 uM verapamil by flow cytometry; assay type: ADME, cell-based; conditions: colon 26, 0.5 µM; in short: as §1
[5] = Selectivity index, ratio of LD50 dark toxicity against mouse Colon 26 cells to EC50 for Photo-toxicity against mouse Colon 26 cells 1 Jcm'-2 of continuous illumination with 350 to 700 nm light; assay type: cell-based; conditions: read-out: Ratio LD50/EC50
Colon 26 [6] = assay: Potentiation of doxorubicin-induced cytotoxicity against mouse Colon 26 cells at 0.15 uM incubated in dark for 1 hr by sulforhodamine B assay; assay type: functional, cell-based
In short: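 Colo-26 cells were plated at 10 000/well and held 24 h. Doxorubicin (0.005–5.0 μM) was applied with or without 0.15 μM selenorhodamine, with Dox-only and dye-only controls, for 1 h in the dark with no irradiation. Medium was replaced, then 48 h at 37 °C, 5% CO₂. Surviving fraction by sulforhodamine B assay (570 nm); six replicates; Student's t-test pairwise.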

Colon 26 [7] = assay: Photo-toxicity in mouse Colon 26 cells assessed as reduction in cell surviving fraction at 0.15 uM at >5 Jcm'-2 of continuous illumination with 350 to 700 nm light incubated for 48 hrs by sulforhodamine B assay; assay type: functional, cell-based
Colon 26 [8] = assay: Potentiation of doxorubicin-induced cytotoxicity against mouse Colon 26 cells at 0.15 uM incubated in dark for 1 hr then irradiated with light dose of 1 Jcm'-2 of 613 nm laser light measured after 48 hrs by sulforhodamine B assay; assay type: functional, cell-based
In short: (§2)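 Colo-26 cells were plated at 10 000/well and held 24 h. Doxorubicin (0.005, 0.05, 0.5, 1.0 or 5.0 μM) was added with 0.15 μM selenorhodamine, both diluted in RPMI from stocks, with Dox-only and dye-only wells. After 1 h in the dark, cells were laser-irradiated at λmax ± 2 nm, 3.2 mW cm⁻², 1 J cm⁻². Fresh medium, then 48 h at 37 °C, 5% CO₂. Surviving fraction by SRB absorbance at 570 nm; six replicates.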

Colon 26 [9] = assay: Photo-toxicity against mouse Colon 26 cells at 0.15 uM incubated in dark for 1 hr then irradiated with light dose of 1 Jcm'-2 of 613 nm laser light measured after 48 hrs by sulforhodamine B assay; assay type: functional, cell-based
In short: (§3)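 Colo-26 murine colon carcinoma cells were grown in RPMI 1640 with L-glutamine, 10% FBS and 1% penicillin–streptomycin. They were plated at 10 000 cells/well and held 24 h. Selenorhodamine was added at 0.15 μM (final) and cells were kept 1 h in the dark. Cells were then irradiated with a tunable dye laser at λmax ± 2 nm, 3.2 mW cm⁻², to 1 J cm⁻². Medium was replaced, followed by 48 h at 37 °C, 5% CO₂. Viability was read by sulforhodamine B at 570 nm.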

[10] = Lipophilicity, log P of the compound by pH 7.4 at 23 degC by UV-visible spectrophotometry based shake flask method; assay type: physicochemical; conditions: buffer
In short: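 Shake-flask method. A saturated n-octanol solution of dye was mixed with an equal volume of PBS, pH 7.4, at 23 °C for 3–5 min, then left 1 h to settle. The concentration in each layer was measured by UV–visible spectrophotometry.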

Colon 26 [11] = assay: Photo-toxicity in mouse Colon 26 cells assessed as reduction in cell surviving fraction at 1 Jcm'-2 of continuous illumination with 350 to 700 nm light incubated for 48 hrs by sulforhodamine B assay; assay type: functional, cell-based; conditions: Colon 26, 48 h
In short: (§4)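 Colo-26 cells were incubated 1 h in the dark with 0.1–0.5 μM […], then irradiated up to 1.0 J cm^-2 with 350–700 nm tungsten–halogen light (3.7–4.1 mW cm^-2). Cells were kept 48 h and survival was measured by sulforhodamine B assay.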

Colon 26 [12] = assay: Photo-toxicity in mouse Colon 26 cells assessed as reduction in cell surviving fraction at 0.5 Jcm'-2 of continuous illumination with 350 to 700 nm light incubated for 48 hrs by sulforhodamine B assay; assay type: functional, cell-based; conditions: Colon 26, 48 h; in short: as §4
Colon 26 [13] = assay: Photo-toxicity against mouse Colon 26 cells at 0.15 uM incubated in dark for 1 hr then irradiated with light dose of 1 Jcm'-2 of 611 nm laser light measured after 48 hrs by sulforhodamine B assay; assay type: functional, cell-based; in short: as §3
[14] = Photo-stability assessed as drug degradation exposed to after 230 Jcm'-2 of continuous illumination with 350 to 800 nm light in solutions of 10% CH3OH in pH 7.4 buffer; assay type: physicochemical; conditions: solution of 10% CH3OH in pH 7.4 buffer, read-out: Drug degradation
[15] = Permeability in MDCK2-MDR1 cells assessed as cell associated fraction by measuring mass fraction extracted from cell monolayer by methanol wash after 1 hr flux in apical to basolateral direction at 5 uM in presence of 4.3 mg/ml BSA and in presence of P-gp inhibitor LSN335984 by mass spectrometry; assay type: ADME, cell-based, Canis lupus familiaris; conditions: dog, mdck-ii
In short: (§5)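 MDCKII-MDR1 cells seeded at 50 000 cells cm^-2 on Transwell polycarbonate filters, used on day 6. After a rinse in DPBSH at 37 °C, monolayers were preincubated 30 min in 4.3 mg mL^-1 BSA/DPBSH with or without 5 μM P-gp inhibitor LSN 335984. Then 5 μM dye was added apically and run 1 h AB flux at 37 °C with nutation. Monolayers were rinsed in cold DPBS and extracted 3 min in methanol, and compound was quantified by LC-MS/MS. Cell-associated value is the percentage of added mass recovered.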

[16] = Photo-stability assessed as drug degradation exposed to after 230 Jcm'-2 of continuous illumination with 500 to 800 nm light in solutions of 10% CH3OH in pH 7.4 buffer; assay type: physicochemical; conditions: solution of 10% CH3OH in pH 7.4 buffer, read-out: Drug degradation
Colon 26 [17] = assay: Potentiation of 0.5 uM doxorubicin-induced cytotoxicity against mouse Colon 26 cells at 0.15 uM incubated in dark for 1 hr then irradiated with light dose of 1 Jcm'-2 of 611 nm laser light measured after 48 hrs by sulforhodamine B assay; assay type: functional, cell-based; in short: as §2
[18] = Permeability in MDCK2-MDR1 cells assessed as cell associated fraction by measuring mass fraction extracted from cell monolayer by methanol wash after 1 hr flux in apical to basolateral direction at 5 uM in presence of 4.3 mg/ml BSA and in absence of P-gp inhibitor LSN335984 by mass spectrometry; assay type: ADME, cell-based, Canis lupus familiaris; conditions: dog, mdck-ii; in short: as §5
Colon 26 [19] = assay: Potentiation of 1 uM doxorubicin-induced cytotoxicity against mouse Colon 26 cells assessed as cell surviving fraction at 0.15 uM incubated in dark for 1 hr then irradiated with light dose of 1 Jcm'-2 of 611 nm laser light measured after 48 hrs by sulforhodamine B assay; assay type: functional; in short: as §2
Colon 26 [20] = assay: Photo-toxicity in mouse Colon 26 cells assessed as reduction in cell surviving fraction at 0.15 uM at 1 Jcm'-2 of continuous illumination with 350 to 700 nm light incubated for 48 hrs by sulforhodamine B assay; assay type: functional, cell-based
Colon 26 [21] = assay: Photo-toxicity in mouse Colon 26 cells assessed as reduction in cell surviving fraction at 15 Jcm'-2 of continuous illumination with 360 to 800 nm light incubated for 48 hrs by sulforhodamine B assay; conditions: Colon 26, 48 h

SMILES	Activity (Colon 26 [1])	Activity (Colon 26 [2])	Drug uptake (Colon 26 [4])	Activity (Colon 26 [6])	logD [10]	fold change (FC) (Colon 26 [3])	EC50 (Colon 26 [11])	EC50 (Colon 26 [12])	also measured
CN1CCC(C)(C)c2cc3c(-c4ccc(C(=S)N5CCCCC5)s4)c4ccc(=[N+](C)C)cc-4sc3cc21.F[P-](F)(F)(F)(F)F	inactive	> 0.95	Active						Drug uptake (Colon 26 [3]): Not Active
CCN(CC)C(=O)c1ccc(-c2c3ccc(=[N+](C)C)cc-3[se]c3cc4c(cc23)C(C)(C)CCN4C)s1.[Cl-]				inactive	2.26	5	300 nM	310 nM	selectivity ratio [5]: 26; Activity (Colon 26 [7]): Active; Activity (Colon 26 [8]): inactive; Activity (Colon 26 [9]): inactive
CCN(CC)C(=O)c1ccc(-c2c3ccc(=[N+](C)C)cc-3sc3cc4c(cc23)C(C)(C)CCN4C)s1.F[P-](F)(F)(F)(F)F	inactive	> 0.95				7			
CN1CCC(C)(C)c2cc3c(-c4ccc(C(=S)N5CCCCC5)s4)c4ccc(=[N+](C)C)cc-4[se]c3cc21.[Cl-]			Active	inactive	1.61		140 nM	220 nM	Activity (Colon 26 [13]): Active; degraded [14]: 50%; Activity [15]: 55%; degraded [16]: 50%; Activity (Colon 26 [17]): Active; Activity [18]: 45%; Activity (Colon 26 [19]): <=0.2; Activity (Colon 26 [20]): Active
CN1CCC(C)(C)c2cc3c(-c4ccc(C(=O)N5CCCCC5)s4)c4ccc(=[N+](C)C)cc-4sc3cc21.F[P-](F)(F)(F)(F)F	inactive	> 0.95							
CN(C)c1ccc(-c2cc(-c3ccc(N)cc3)[s+]c(-c3ccc(N)cc3)c2)cc1									EC50 (Colon 26 [21]): 70 nM
CN1CCC(C)(C)c2cc3c(-c4ccc(C(=O)N5CCCCC5)s4)c4ccc(=[N+](C)C)cc-4[se]c3cc21.[Cl-]				inactive	2.23		410 nM	> 500 nM	Activity (Colon 26 [8]): inactive; Activity [15]: 39%; Activity (Colon 26 [9]): inactive; Activity [18]: 16%
CCN(CC)C(=S)c1ccc(-c2c3ccc(=[N+](C)C)cc-3[se]c3cc4c(cc23)C(C)(C)CCN4C)s1.[Cl-]			Active	inactive	2.41	1.3	170 nM	200 nM	Activity (Colon 26 [13]): Active; selectivity ratio [5]: 56; degraded [14]: 50%; degraded [16]: 50%; Activity (Colon 26 [17]): Active; Activity (Colon 26 [19]): <=0.2; Activity (Colon 26 [20]): Active
CCN(CC)C(=S)c1ccc(-c2c3ccc(=[N+](C)C)cc-3sc3cc4c(cc23)C(C)(C)CCN4C)s1.F[P-](F)(F)(F)(F)F	inactive	> 0.95	Active			1.3			
